Measured values taken from ChEMBL document CHEMBL1955790, “One pot synthesis and anticancer activity of dimeric phloroglucinols” (Bioorg Med Chem Lett, 2012).

Key:
ACHN [1] = assay: Growth inhibition of human ACHN cells at 10 uM after 48 hrs by WST-8 assay; type: functional; conditions: read-out: GI
Procedure, shortened: (§1)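 ATCC cells kept in DMEM with 10% FBS and antibiotics at 37 °C, 5% CO2. Seeded 5×10^3/well, incubated overnight, then treated with compound for 48 h against a DMSO vehicle control (≤0.1%). CCK-8 (WST-8) reduction by live-cell dehydrogenases read at 450 nm (corrected 650 nm) after 4 h at 37 °C. Viable cells expressed as % of the DMSO control.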

PANC-1 [2] = assay: Growth inhibition of human PANC1 cells at 10 uM after 48 hrs by WST-8 assay; type: functional; conditions: PANC-1, 48 h, read-out: GI; procedure, shortened: as §1
Calu-1 [3] = assay: Cytotoxicity against human Calu1 cells after 48 hrs by WST-8 assay; type: functional, cell-based; conditions: Calu-1, 48 h
Procedure, shortened: (§2)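 ATCC cells kept in DMEM with 10% FBS, penicillin/streptomycin at 37 °C, 5% CO2. Seeded 5×10^3/well and left overnight, then exposed to a range of concentrations with DMSO vehicle (≤0.1%) as control. After 48 h, CCK-8 (WST-8) was added for 4 h at 37 °C and A450 read, corrected to 650 nm. Viability is % of DMSO control. IC50 was taken from log cytotoxicity curves.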

NCI-H460 [4] = assay: Growth inhibition of human NCI-H460 cells at 10 uM after 48 hrs by WST-8 assay; type: functional; conditions: NCI-H460, 48 h, read-out: GI; procedure, shortened: as §1
ACHN [5] = assay: Cytotoxicity against human ACHN cells after 48 hrs by WST-8 assay; type: functional, cell-based; procedure, shortened: as §2
HCT-116 [6] = assay: Growth inhibition of human HCT116 cells at 10 uM after 48 hrs by WST-8 assay; type: functional; conditions: HCT-116, 48 h, read-out: GI; procedure, shortened: as §1
Calu-1 [7] = assay: Growth inhibition of human Calu1 cells at 10 uM after 48 hrs by WST-8 assay; type: functional; conditions: Calu-1, 48 h, read-out: GI; procedure, shortened: as §1
HCT-116 [8] = assay: Cytotoxicity against human HCT116 cells after 48 hrs by WST-8 assay; type: functional, cell-based; conditions: HCT-116, 48 h; procedure, shortened: as §2
NCI-H460 [9] = assay: Cytotoxicity against human NCI-H460 cells after 48 hrs by WST-8 assay; type: functional, cell-based; conditions: NCI-H460, 48 h; procedure, shortened: as §2
MCF-10A = assay: Cytotoxicity against human MCF10A cells after 48 hrs by WST-8 assay; type: cell-based; procedure, shortened: as §2
PANC-1 [10] = assay: Cytotoxicity against human PANC1 cells after 48 hrs by WST-8 assay; type: functional, cell-based; conditions: PANC-1, 48 h; procedure, shortened: as §2
Calu-1 [11] = assay: Growth inhibition of human Calu1 cells at 500 nM after 48 hrs by WST-8 assay; type: functional; conditions: Calu-1, 48 h, read-out: GI; procedure, shortened: as §1
ACHN [12] = assay: Growth inhibition of human ACHN cells at 500 nM after 48 hrs by WST-8 assay; type: functional; conditions: read-out: GI; procedure, shortened: as §1
HCT-116 [13] = assay: Growth inhibition of human HCT116 cells at 500 nM after 48 hrs by WST-8 assay; type: functional; conditions: HCT-116, 48 h, read-out: GI; procedure, shortened: as §1
PANC-1 [14] = assay: Growth inhibition of human PANC1 cells at 500 nM after 48 hrs by WST-8 assay; type: functional; conditions: PANC-1, 48 h, read-out: GI; procedure, shortened: as §1
NCI-H460 [15] = assay: Growth inhibition of human NCI-H460 cells at 500 nM after 48 hrs by WST-8 assay; type: functional; conditions: NCI-H460, 48 h, read-out: GI; procedure, shortened: as §1

| Compound | inhibition of growth at 10 µM (ACHN [1]) [%] | inhibition of growth at 10 µM (PANC-1 [2]) [%] | IC50 (Calu-1 [3]) [µM] | inhibition of growth at 10 µM (NCI-H460 [4]) [%] | IC50 (ACHN [5]) [µM] | inhibition of growth at 10 µM (HCT-116 [6]) [%] | inhibition of growth at 10 µM (Calu-1 [7]) [%] | IC50 (HCT-116 [8]) [µM] | IC50 (NCI-H460 [9]) [µM] | IC50 (MCF-10A) [µM] | IC50 (PANC-1 [10]) [µM] | inhibition of growth at 0.5 µM (Calu-1 [11]) [%] | inhibition of growth at 0.5 µM (ACHN [12]) [%] | inhibition of growth at 0.5 µM (HCT-116 [13]) [%] | inhibition of growth at 0.5 µM (PANC-1 [14]) [%] | inhibition of growth at 0.5 µM (NCI-H460 [15]) [%] |
| --- | --- | --- | --- | --- | --- | --- | --- | --- | --- | --- | --- | --- | --- | --- | --- | --- |
| CC(C)CC(=O)c1c(O)c(C(=O)CC(C)C)c(O)c(C(c2cccs2)c2c(O)c(C(=O)CC(C)C)c(O)c(C(=O)CC(C)C)c2O)c1O | 50 | 60 | 8.9 | 54 | > 10 | 57 | 62 | 8.9 | 9.1 | > 30 | 8.5 |  |  |  |  |  |
| CC(C)CC(=O)c1c(O)c(C(=O)CC(C)C)c(O)c(C(c2ccc(-c3ccccc3)cc2)c2c(O)c(C(=O)CC(C)C)c(O)c(C(=O)CC(C)C)c2O)c1O | 59 | 54 | 7.9 | 54 | 8.9 | 55 | 52 | 8.6 | 8.3 | > 26.3 | 9.1 |  |  |  |  |  |
| CC(C)CC(=O)c1c(O)c(C(=O)CC(C)C)c(O)c(C(c2cc3ccccc3s2)c2c(O)c(C(=O)CC(C)C)c(O)c(C(=O)CC(C)C)c2O)c1O | 54 | 59 | 9.5 | 54 | 9.9 | 65 | 54 | 9.8 | 9.7 | > 30 | 9.8 |  |  |  |  |  |
| CC(=O)c1c(O)c(C(C)=O)c(O)c(C(c2cccs2)c2c(O)c(C(C)=O)c(O)c(C(C)=O)c2O)c1O | 57 | 64 | 9.7 | 54 | 9.2 | 55 | 0 | 9.9 | 8.9 | > 30 | 9.4 |  |  |  |  |  |
| CC(C)CC(=O)c1c(O)c(C(=O)CC(C)C)c(O)c(C(c2ccc(C(F)(F)F)cc2C(F)(F)F)c2c(O)c(C(=O)CC(C)C)c(O)c(C(=O)CC(C)C)c2O)c1O | 57 | 60 | 8.5 | 64 | 8.8 | 61 | 65 | 9.2 | 8.6 | 27.6 | 8.3 |  |  |  |  |  |
| CC(C)CC(=O)c1c(O)c(C=O)c(O)c(C(c2ccc3c(c2)OCO3)c2c(O)c(C=O)c(O)c(C(=O)CC(C)C)c2O)c1O | 53 | 55 | 9.2 | 51 | 8.9 | 50 | 54 | 9.5 | 8.6 | 25.9 | 8.8 |  |  |  |  |  |
| CC(C)CC(=O)c1c(O)cc(O)c(C=O)c1O | 52 | 50 | 9.1 | 58 | 8.9 | 57 | 59 | 9.7 | 9.4 | > 27.3 | 8.5 |  |  |  |  |  |
| Nc1ccn([C@@H]2O[C@H](CO)[C@@H](O)C2(F)F)c(=O)n1 [GEMCITABINE] |  |  | 0.52 |  | 0.48 |  |  | 0.32 | 0.23 | > 10 | 0.11 | 74 | 77 | 86 | 83 | 81 |
| CC(C)CC(=O)c1c(O)c(C=O)c(O)c(C(c2cccnc2)c2c(O)c(C=O)c(O)c(C(=O)CC(C)C)c2O)c1O | 71 | 67 | 6.3 | 68 | 5.7 | 69 | 66 | 5.5 | 5.8 | > 30 | 6.1 |  |  |  |  |  |
| CC(C)CC(=O)c1c(O)c(C=O)c(O)c(C(c2ccc3c(c2)Cc2ccccc2-3)c2c(O)c(C=O)c(O)c(C(=O)CC(C)C)c2O)c1O | 50 | 57 | 8.8 | 54 | 9.9 | 52 | 58 | 9.4 | 9.2 | 26.2 | 9.6 |  |  |  |  |  |
| CC(C)CC(=O)c1c(O)c(C=O)c(O)c(C(c2ccc(OCc3ccccc3)cc2)c2c(O)c(C=O)c(O)c(C(=O)CC(C)C)c2O)c1O | 44 | 6 |  | 49 |  | 48 | 30 |  |  |  |  |  |  |  |  |  |
| CC(C)CC(=O)c1c(O)c(C(=O)CC(C)C)c(O)c(C(c2ccc3c(c2)OCO3)c2c(O)c(C(=O)CC(C)C)c(O)c(C(=O)CC(C)C)c2O)c1O | 67 | 69 | 6.5 | 63 | 6.7 | 60 | 62 | 7.1 | 6.6 | > 30 | 7.2 |  |  |  |  |  |
| CC(C)CC(=O)c1c(O)c(C(=O)CC(C)C)c(O)c(C(c2c(O)c(C(=O)CC(C)C)c(O)c(C(=O)CC(C)C)c2O)C2CCCCC2)c1O | 14 | 0 |  | 29 |  | 0 | 18 |  |  |  |  |  |  |  |  |  |
| CC(C)CC(=O)c1c(O)c(C(=O)CC(C)C)c(O)c(C(C)c2c(O)c(C(=O)CC(C)C)c(O)c(C(=O)CC(C)C)c2O)c1O | 11 | 0 |  | 12 |  | 25 | 12 |  |  |  |  |  |  |  |  |  |
